Screen size: about 5,600 compounds; about 1,200 (21%) were called active. Roughly 3% stayed inconclusive and do not appear here.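 How the source made its calls: active means mean inhibition above about 95%, with at least 55% of replicates also reaching it (limit read from the data); inconclusive means meets just one of the two conditions; inactive means meets neither condition.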 The list is a sample of the results.

This assay is described as follows: Trypanosoma cruzi growth blockers in host fibroblasts – NIH3T3 host cells, beta-gal parasites, cherry-pick, set 2, confirmation (AID 651740).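 Further: plate controls were neutral control median for no effect and positive control median for full effect.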 The note with it: T. cruzi beta-gal in NIH3T3, GalScreen luminescence, 90 h; at 2.09 µM; stronger effect = higher value. The method in brief:
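Test system: beta-gal T. cruzi in mouse NIH/3T3 fibroblasts. Quantity: 5,000 host cells per well. Buffer or medium: DMEM plus 2% fetal bovine serum, 1% PSG. Reagent: 5000 trypomastigotes per well. Timing: 3 h host cell attachment, then ≥90 h compound-parasite co-culture, 60 min GalScreen. Technique: luminescence, GalScreen.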
In general, inhibition refers to the relative decrease from the control value, in per cent. In the case of `C[C@H](CO)N1C[C@H](C)[C@@H](CN(C)C(=O)Nc2cc(F)ccc2F)Oc2cc(C#CC3CC3)ccc2S1(=O)=O`, the inhibition was 51.9% (inactive).
Regarding `C[C@@H]1CCCCO[C@H](CN(C)S(=O)(=O)c2cccs2)[C@H](C)CN([C@H](C)CO)C(=O)c2cc(NS(=O)(=O)c3ccc(F)cc3)ccc2O1`, the inhibition is 62.8% (inactive).
The result for `Cc1ccc(S(=O)(=O)N(C)C[C@H]2OCCCC[C@H](C)Oc3ccc(NC(=O)Cc4ccccc4)cc3C(=O)N([C@@H](C)CO)C[C@@H]2C)cc1` reads 95% (inactive); that for `CC(C)(C)[S@@](=O)N1Cc2cc(C(=O)NCc3ccc4c(c3)OCO4)nc(-c3cccc(-c4ccccc4)c3)c2[C@H]1CCO`, 91.6% (inactive).
The result for `O=C(NCc1ccccn1)[C@@H]1[C@@H](CO)[C@@H]2Cn3c(ccc(/C=C/c4ccccc4)c3=O)[C@H]1N2CC1CC1` reads 22.2% (inactive).
As for `Cc1cccc(-c2ccc([C@@H]3[C@H](CO)N4CCCCN(C(=O)c5ccc6c(c5)OCO6)C[C@@H]34)cc2)c1`, the inhibition is 66.9% (inactive).
The result for `O=C(Nc1ccc(-c2ccccc2)cc1)[C@H]1[C@H](CO)[C@H]2Cn3c(cccc3=O)[C@H]2N1CC1CC1` reads 33.8% (inactive); that for `C[C@@H]1CN([C@H](C)CO)C(=O)c2cc(C#Cc3ccccn3)cnc2O[C@H]1CN(C)Cc1ccccc1`, 76.7% (inactive); that for `C[C@H]1CCCCO[C@H](CN(C)Cc2ccc(C(F)(F)F)cc2)[C@@H](C)CN([C@@H](C)CO)C(=O)c2cc(NC(=O)C3CCCCC3)ccc2O1`, 111% (active).
`N#C[C@@H]1[C@@H](c2ccc(C#Cc3cccc(F)c3)cc2)[C@@H](CO)N1C(=O)C1CCC1`: the inhibition is 62.2% (inactive).
Turning to `O=C(c1cccnc1)N1CCCCN2[C@@H](CO)[C@H](c3ccc(C#Cc4ccccc4)cc3)[C@@H]2C1`, the inhibition was 41.7% (inactive).
In the case of `CC(=O)N(C)C[C@@H]1[C@@H](c2ccc(-c3ccccc3F)cc2)[C@@H](CO)N1C(C)=O`, the inhibition was 26.5% (inactive).
In the case of `Cc1ccccc1-c1ccc([C@@H]2[C@H](CO)N3CCCCN(S(=O)(=O)c4ccc(F)cc4)C[C@@H]23)cc1` it was 62.4% (inactive); in that of `C[C@H]1CCCCO[C@@H](CN(C)C(=O)NC2CCCCC2)[C@@H](C)CN([C@@H](C)CO)C(=O)c2cc(NS(=O)(=O)c3ccc(Cl)cc3)ccc2O1`, 68% (inactive); in that of `C[C@H](CO)N1C[C@H](C)[C@H](CN(C)Cc2ccc(C(F)(F)F)cc2)Oc2ccc(NS(=O)(=O)c3ccc(Cl)cc3)cc2C1=O`, 74% (inactive).
Take `C[C@@H]1CN([C@@H](C)CO)S(=O)(=O)c2ccc(C#Cc3ccc(F)cc3)cc2O[C@H]1CN(C)C(=O)NC1CCCC1`: the inhibition was 81.2% (inactive).
As to `O=C(CN1CCOCC1)N1CCCCN2[C@H](CO)[C@H](c3ccc(-c4ccccc4)cc3)[C@@H]2C1`, the inhibition was 49.3% (inactive).
On to `C[C@H](CO)N1C[C@H](C)[C@H](CN(C)Cc2ccncc2)Oc2cc(-c3ccncc3)ccc2S1(=O)=O`, for which the inhibition is 90.6% (inactive).
In the case of `CC(C)CC#Cc1ccc2c(c1)O[C@H](CN(C)C(=O)C1CC1)[C@@H](C)CN([C@@H](C)CO)S2(=O)=O` it was 58.8% (inactive); in that of `COCC(=O)N1[C@H](CO)[C@@H](c2ccc(C#Cc3ccccc3F)cc2)[C@@H]1C#N`, 72.9% (inactive).
On to `Cc1ccc(-c2cnc3c(c2)C(=O)N([C@@H](C)CO)C[C@@H](C)[C@H](CN(C)Cc2ccccc2F)O3)cc1`, for which the inhibition was 72.1% (inactive).
For the molecule `O=C(Nc1cc(Cl)cc(Cl)c1)N[C@H]1CC[C@@H](CCNS(=O)(=O)c2cccc(F)c2)O[C@H]1CO`, the inhibition was 2.51% (inactive).
`C[C@H]1CN([C@@H](C)CO)C(=O)c2cc(NC(=O)Nc3ccc4c(c3)OCO4)ccc2O[C@@H]1CN(C)Cc1ccc(Oc2ccccc2)cc1`: the inhibition was 66.6% (inactive).
`O=C(CN1CCOCC1)N1CCCCN2[C@@H](CO)[C@H](c3ccc(-c4ccccc4)cc3)[C@@H]2C1`: the inhibition was 36.1% (inactive).
Regarding `C[C@@H]1CN([C@@H](C)CO)S(=O)(=O)c2ccc(C#Cc3ccc(F)cc3)cc2O[C@H]1CN(C)S(C)(=O)=O`, the inhibition is 27.8% (inactive).
Regarding `C[C@@H]1CCCCO[C@H](CN(C)Cc2ccc(Cl)c(Cl)c2)[C@H](C)CN([C@@H](C)CO)C(=O)c2cc(NC(=O)C3CCCCC3)ccc2O1`, the inhibition was 110% (active).
On to `CC(C)NC(=O)N1[C@H](C#N)[C@H](c2ccc(C#CC3CCCCC3)cc2)[C@H]1CO`, for which the inhibition was 117% (active).
Consider `CC(C)CC#Cc1ccc2c(c1)O[C@H](CN(C)Cc1ccccc1F)[C@@H](C)CN([C@@H](C)CO)S2(=O)=O`, for which the inhibition was 113% (active).
Turning to `C[C@@H]1CN([C@H](C)CO)S(=O)(=O)c2ccc(C#Cc3ccncc3)cc2O[C@@H]1CN(C)S(=O)(=O)c1ccc(F)cc1`, the inhibition is 22.2% (inactive).
The result for `CN(C)C(=O)c1ccc(-c2ccc3c(c2)[C@H]2[C@H](CCN2C(=O)c2ccc4c(c2)OCO4)[C@H](CO)N3)cc1` reads 72.2% (inactive); that for `Cc1ccc(S(=O)(=O)N(C)C[C@@H]2Oc3ncc(-c4cc5ccccc5o4)cc3C(=O)N([C@H](C)CO)C[C@@H]2C)cc1`, 43% (inactive); that for `COCCNC[C@@H]1[C@H](c2ccccc2)[C@H](CO)N1c1nc(C)c(C)s1`, 5.12% (inactive).
With `C[C@@H]1CCCCO[C@H](CN(C)C(=O)NC2CCCCC2)[C@H](C)CN([C@H](C)CO)C(=O)c2cc(NS(=O)(=O)c3ccc(Cl)cc3)ccc2O1`, the inhibition was 50.5% (inactive).
For `C[C@@H]1CCCCO[C@H](CN(C)Cc2ccccc2)[C@H](C)CN([C@H](C)CO)C(=O)c2cc(NS(=O)(=O)c3ccc(Cl)cc3)ccc2O1`, the inhibition was 107% (active).
Take `CC(=O)N(C)C[C@H]1Oc2cc(C#CCN(C)C)ccc2S(=O)(=O)N([C@@H](C)CO)C[C@@H]1C`: the inhibition is 91.3% (inactive).
In the case of `COc1ccc(S(=O)(=O)N2CCCCN3[C@H](C2)[C@H](c2ccc(C#CCC(C)C)cc2)[C@@H]3CO)cc1` it was 109% (active); in that of `COc1ccc(S(=O)(=O)Nc2ccc3c(c2)C(=O)N([C@H](C)CO)C[C@H](C)[C@H](CN(C)Cc2ccc(C(F)(F)F)cc2)O3)cc1`, 85.4% (inactive).
`C[C@H](CO)N1C[C@H](C)[C@H](CN(C)C(=O)Nc2ccc(C(F)(F)F)cc2)OCCCC[C@H](C)Oc2ccc(NC(=O)C3CCCCC3)cc2C1=O`: the inhibition was 109% (active).
In the case of `C[C@@H]1CCCCO[C@@H](CN(C)Cc2ccc(Cl)c(Cl)c2)[C@H](C)CN([C@H](C)CO)C(=O)c2cc(NC(=O)Nc3ccc(F)cc3)ccc2O1`, the inhibition is 112% (active).
The result for `COc1cccc(S(=O)(=O)Nc2ccc3c(c2)[C@H]2C[C@H](CC(=O)NCc4ccc(Cl)cc4)O[C@H](CO)[C@H]2O3)c1` reads 2.49% (inactive).
The result for `CNC[C@H]1OCCCC[C@@H](C)Oc2ccc(NS(C)(=O)=O)cc2C(=O)N([C@H](C)CO)C[C@H]1C` reads -9.33% (inactive).
Take `C[C@@H]1CCCCO[C@H](CN(C)S(=O)(=O)c2ccc(Cl)cc2)[C@H](C)CN([C@@H](C)CO)C(=O)c2cc(NS(=O)(=O)c3cccs3)ccc2O1`: the inhibition was 79.2% (inactive).
The result for `N#Cc1cccc(-c2ccc([C@H]3[C@H](CO)N4CCCCN(C(=O)Nc5cccc(F)c5)C[C@@H]34)cc2)c1` reads 87.9% (inactive); that for `CN(C)C(=O)c1ccc(-c2ccc([C@@H]3[C@H](CO)N4CCCCN(S(C)(=O)=O)C[C@@H]34)cc2)cc1`, 17.3% (inactive).
The result for `O=C(c1cccc(F)c1)N1CCCCN2[C@H](CO)[C@H](c3ccc(-c4ccncc4)cc3)[C@H]2C1` reads 82% (inactive); that for `COc1cccc(S(=O)(=O)N2CCCCN3[C@H](C2)[C@H](c2ccc(C#CC(C)C)cc2)[C@@H]3CO)c1`, 103% (active).
As to `CN1C(=O)c2cc(NC(=O)Nc3ccccc3F)ccc2OC[C@H]2O[C@H](CC(=O)NCc3ccc(-c4ccccc4)cc3)CC[C@H]21`, the inhibition was 104% (active).
Regarding `C[C@H](CO)N1C[C@H](C)[C@@H](CN(C)S(=O)(=O)c2ccc(F)cc2)Oc2cc(C3=CCCC3)ccc2S1(=O)=O`, the inhibition is 78.5% (inactive).
Take `C[C@@H]1CN([C@H](C)CO)S(=O)(=O)c2ccc(C#C[C@@H](C)O)cc2O[C@@H]1CN(C)Cc1ccc(-c2ccccc2)cc1`: the inhibition was 96.9% (active).
For `Cc1cccc(-c2ccc([C@H]3[C@@H](CO)N4CCCCN(Cc5cncnc5)C[C@H]34)cc2)c1`, the inhibition was 48.1% (inactive).
With `Cc1noc(C)c1S(=O)(=O)Nc1ccc2c(c1)C(=O)N([C@@H](C)CO)C[C@H](C)[C@@H](CN(C)C(=O)Nc1cccc3ccccc13)OCCCC[C@H](C)O2`, the inhibition is 42.4% (inactive).
Take `C[C@@H]1CN([C@H](C)CO)S(=O)(=O)c2ccc(C3=CCCC3)cc2O[C@H]1CN(C)Cc1ccccc1F`: the inhibition is 73.8% (inactive).
In the case of `OC[C@@H]1Nc2ccc(-c3cccc(F)c3)cc2[C@H]2[C@@H]1CCN2Cc1ccncc1`, the inhibition was 55.6% (inactive).
Turning to `CCCN(C)C[C@H]1Oc2cc(C#CC3CCCC3)ccc2S(=O)(=O)N([C@H](C)CO)C[C@@H]1C`, the inhibition was 68.9% (inactive).
Regarding `C[C@H]1CN([C@@H](C)CO)S(=O)(=O)c2ccc(C3=CCCCC3)cc2O[C@@H]1CN(C)Cc1ccccc1`, the inhibition was 109% (active).
For `CN1c2ccc(-c3ccccc3)cc2[C@@H]2[C@@H](CCN2C(=O)c2ccncc2)[C@@H]1CO`, the inhibition was 64.5% (inactive).
For `COc1ccc(S(=O)(=O)Nc2ccc3c(c2)C(=O)N([C@@H](C)CO)C[C@H](C)[C@@H](CN(C)Cc2ccc(C(F)(F)F)cc2)O3)cc1`, the inhibition was 58.4% (inactive).
Consider `CO[C@H](CN(C)S(=O)(=O)c1ccc(Cl)cc1)[C@@H](C)CN(Cc1ccccc1Cl)[C@H](C)CO`, for which the inhibition was 48.7% (inactive).

For the origin of these results see PubChem BioAssay AID651740 (Broad Institute, 2012).
